Measurements: ChEMBL document CHEMBL4513216, “Probing the Open Global Health Chemical Diversity Library for Multistage-Active Starting Points for Next-Generation Antimalarials” (ACS Infect Dis, 2020)

Experiment: Toxicity liver stage against HepG2, at 10uM
Format: cell-based
Set-up: test concentration 10 uM, cell line HepG2-A16-CD81EGFP
Details: human, HepG2-A16-CD81EGFP cells; read-out: INHIBITION
In short: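 Uninfected HepG2-A16-CD81EGFP cells, 3 × 10^3 per well, 1536-well, plated on prespotted compound at 10 μM final, parasite-free screening media added to match infected plates; puromycin 10 μM positive, DMSO 0.5% negative; run in parallel with 48 h PbLuc assay at 37 °C, 5% CO2; viability by CellTiter-Glo luminescence, normalized to controls.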

Compound | cytotoxicity at 10 µM [%]
Cc1nc(C)c(CN2CCOC(Cc3ccccc3Cl)C2)nc1C (centres undefined) | 5.32
CCCNC(=O)COc1cc(C)c2c(C)nn(-c3ccc(C)cc3)c2n1 | -0.217
O=c1[nH]cc(Nc2ccc(Cl)cc2)c(=O)[nH]1 | 18.4
O=c1ccc(-n2ccnc2)nn1CCNS(=O)(=O)c1ccc(Cl)s1 | -1.36
CCCc1nnsc1C(=O)NCC(O)c1ccoc1 (centres undefined) | 4.25
CCc1ccc(S(=O)(=O)NCCC(O)c2ccoc2)s1 (centres undefined) | -10.9
CC(C)CC(=O)N1CC[C@@H]2CN(CC(=O)N(C)C)S(=O)(=O)[C@@H]2CC1 | 10
CCN1C(=O)CC(c2cnn(C)c2)C12CCN(C(=O)c1ccoc1)CC2 (centres undefined) | 9.61
CS(=O)(=O)N[C@@H]1COC[C@@H]2CN(Cc3ccoc3)C[C@@H]21 | -4.85
Cc1ccc2c(c1)CCC21CCN(CCO)CC1 | -0.675
CS(=O)(=O)N1CC[C@H]2O[C@@H](C(=O)NCc3ccco3)CC[C@H]21 | 4.23
COc1ncccc1C(=O)N1CC[C@H]2C[C@@H](c3noc(C)n3)O[C@@H]2C1 | 4.76
Cc1c(CCC(=O)Nc2ccc(Br)cn2)cnn1C | -6.14
O=C(NCCc1cc(N2CCOCC2)nc(N2CCCC2)n1)C1CC1 | 6.8
Cc1cn[nH]c1C1CCCN1Cc1ccc(F)c(F)c1 (centres undefined) | 4.14
CN1CCCC1(CCCc1cccnc1)C(=O)NCc1nccn1C (centres undefined) | 0.732
Oc1cc(C2CCCCN2C2CCCC2)nc(-c2cccnc2)n1 (centres undefined) | 11.2
Cc1cccc(CN2CCCC[C@H]3CN(c4ncccn4)C[C@H]32)c1 | 1.18
CN1CCCCC1c1ccc(-n2ccnc2)nc1 (centres undefined) | 5.01
CN1CCC(c2cccc(-c3ccc(C(=O)O)cc3)n2)CC1 | -0.358
COc1ccc(S(=O)(=O)N2C[C@H](OC)[C@]3(CCCO3)C2)cc1 | 1.64
COCC(=O)N1CCC(c2noc3nc(C)cc(C(F)(F)F)c23)CC1 | 2.78

Compound | cytotoxicity at 10 µM [%]
Cc1cccc(CS(=O)(=O)CC(O)Cn2cccn2)c1 (centres undefined) | -2.07
Cc1cc(NC(=O)c2ccc(N3CCOCC3)c(F)c2)[nH]n1 | -33.9
CNC(=O)Cn1ccc2ccc(NC(=O)NC(C)C(C)C)cc21 (centres undefined) | 3.36
CCC(O)(CNCc1ncc[nH]1)c1ccc(Br)cc1 (centres undefined) | 3.54
COc1ccc(C2CCCN2c2nnc(C)s2)c(OC)c1 (centres undefined) | 9.74
CCS(=O)(=O)CC(=O)NC(C)c1ccc(OCCC(C)C)cc1 (centres undefined) | 5.61
COCCOc1ccccc1NC(C)C(=O)NC(=O)NC(C)(C)C (centres undefined) | 1.47
Cc1ccn2ncc(C(=O)N3CCCC(c4cc(C)[nH]n4)C3)c2n1 (centres undefined) | -8.02
Cc1[nH]ccc1C(=O)NCC1CC(=O)N(CCc2ccccc2)C1 (centres undefined) | -1.92
CCN(CC1CCOC1)C(=O)c1ccc(COc2ccccc2C#N)o1 (centres undefined) | 3.34
COc1ncccc1NC(=O)N1CCC(c2ccc(O)cc2)CC1 | 4.87
O=c1[nH]ncc(NCCOc2cccc(Br)c2)c1Cl | 41.8
C[S+]([O-])c1cccc(NC(=O)N(CCC#N)Cc2ccccn2)c1 (centres undefined) | 10.6
O=C(CCCc1ccccn1)NCC(O)c1c(F)cccc1F (centres undefined) | -7.85
COc1cccc(SCC(=O)N2CCCC(N3CCCC3=O)C2)c1 (centres undefined) | 6.16
CC(C)C(O)CNC(=O)CCCc1ccccn1 (centres undefined) | 0.665
CC(C)CNC(=O)c1ccc(NC(=O)NC2CC2)cc1Cl | 2.56
O=C(c1cc(-n2cccn2)ccn1)N(CC1CCC1)CC(F)(F)F | 6.4
N#Cc1ccc(NCCCN2C(=O)COc3ccccc32)nc1 | 11
O=C(Nc1c(F)cccc1Oc1ccccc1)C1CCS(=O)(=O)C1 (centres undefined) | 1.91
Cc1ccc(C2CSCCN2CC(=O)N2CCOCC2)cc1 (centres undefined) | 9.04
Cc1cnn(CC(C)Nc2nc(C)cc(N(C)C)n2)c1 (centres undefined) | 7.07

Compound | cytotoxicity at 10 µM [%]
CCc1cnc(CCNC(C)CC(=O)Nc2cccc(C)c2C)s1 (centres undefined) | 6.69
CCOCC1CN(C(=O)c2ccoc2)Cc2cnn(C)c21 (centres undefined) | 0.13
Cc1ccc(CN2C[C@@H](C(=O)Nc3cccnc3)C[C@H]3OCC[C@H]32)o1 | 3.82
CC(C)c1cc(C(=O)N2CC[C@@H](c3ccc4c(c3)OCO4)[C@H](O)C2)[nH]n1 | 3.29
Cn1c(C(N)=O)cc2c1CN(C(=O)C1CCCN(C3CCCC3)C1)CC2 (centres undefined) | -47.1
CCN(Cc1nc(C)no1)C(=O)C1CC(=O)N(Cc2cccnc2)C1 (centres undefined) | 4.03
O=C(Nc1ccccc1CCc1ccccn1)NC1CCOCC1 | 6.1
CCOC(=O)C1CCCCN1Cc1c[nH]nc1-c1cc2ccccc2o1 (centres undefined) | 4.8
Cc1nc(C)c(C)c(N2C[C@@H](CN3CCCN(C)CC3)[C@@H](CO)C2)n1 | -10.4
Cc1cc(C)n2nc(CC(=O)N3CC[C@H]4NCCC[C@]4(CO)C3)nc2n1 | -0.363
CCN(Cc1cc(Cl)ccc1OC)Cc1nccn1C | 1.87
CN(CCCN1CCOCC1)[C@@H]1c2ccccc2C2(CCNCC2)[C@H]1O | -3.12
CCCc1cncnc1N1CCC2(CCC(=O)N(CCOC)C2)CC1 | 1.86
Cc1ccc2nc(C)cc(C(=O)NC(C)c3nnn[nH]3)c2c1 (centres undefined) | 7.8
CCc1nnc(CN(CC)C(=O)C2CCC(=O)N(C3CCCC3)C2)o1 (centres undefined) | 2.01
Cc1ccc(C(C)NC(=O)CNCCn2cccn2)cc1C (centres undefined) | -6.63
Cc1cc(CNC(=O)CCc2c(C)nc3cc(O)nn3c2C)no1 | -3.27
COCCN1CCC(NCc2cccc(C)c2)C1 (centres undefined) | 2.76
Cc1nccc(-c2cccc(NCC(=O)N3CCOC(C)C3)c2)n1 (centres undefined) | -0.776
Cn1ccnc1CN1CCCN(C(=O)c2cccc(CC#N)c2)CC1 | -2.13
CC(=O)N1CCCN(C(=O)NCc2ccc(-c3ccn[nH]3)cc2)CC1 | 0.322
NC(=O)NCC1CCCCN1C(=O)c1cc(F)cc(F)c1 (centres undefined) | -8.15

Compound | cytotoxicity at 10 µM [%]
COCCc1noc(CN2CCOC(CN(C)C)C2)n1 (centres undefined) | -1.04
Cc1ccc(-n2nnc(C(=O)NC(C)C)c2C2CC2)cc1 | -3.37
CCc1nnc(CN2CCOC(Cn3cc(C)cn3)C2)o1 (centres undefined) | -6.59
NC(=O)c1ccc(OCC(=O)NS(=O)(=O)c2ccc3c(c2)CCC3)cc1 | -8.89
Cc1ccc(NC2CCN(C(=O)CCn3nc(C)cc3C)CC2)nn1 | -9.66
Cc1ccc(C(=O)NC(CN2CCCC2=O)c2ccccc2)cn1 (centres undefined) | -4.6
CCc1nc(CN2CCCC(NCc3cnc(C)s3)C2)no1 (centres undefined) | -9.26
Cc1ccc(O)c(CNC2CCCN(Cc3noc(C4CC4)n3)C2)n1 (centres undefined) | -5.59
CC(NC(=O)NCCCc1n[nH]c(N)c1C#N)c1ccccc1F (centres undefined) | -3.6
O=C1CC(N(C(=O)c2ccc(F)c(F)c2)C2CC2)C(=O)N1 (centres undefined) | 2.1
Cc1cnc(CN(C)C2CCN(Cc3nc4ccccc4s3)C2)o1 (centres undefined) | -7.97
Cc1nc(C2CCCN2Cc2cc(=O)n(C)c(=O)n2C)no1 (centres undefined) | -0.222
COCCn1cc(NC(=O)NC(C)Cc2c(F)cccc2F)cn1 (centres undefined) | -4.5
c1ccc(Cc2noc(CN(Cc3cccs3)CC3CCCO3)n2)cc1 (centres undefined) | -5.77
COC(=O)c1cccc(C(=O)N2CCCC(n3cncn3)C2)c1 (centres undefined) | -6.48
O=C(COCCOc1ccccc1)N1CCCC(n2ccnc2)C1 (centres undefined) | -19.6
Cc1nc(C)n(CC2CCCN(CC3CCCCC3)C2)n1 (centres undefined) | 2.04
O=C(NCCn1nc2ccccn2c1=O)c1cc[nH]n1 | 3.45
Clc1snnc1CN1CCOC(CNc2cccnn2)C1 (centres undefined) | -11
CC(C)(NCC(=O)NCC(F)(F)F)c1ccc2c(c1)OCCO2 | -8.23
CC(Nc1cccc(CN2CCOC2=O)c1)C(=O)NC(N)=O (centres undefined) | -7.44
Cc1cc(C2CCCN2CCCS(=O)(=O)c2ccccc2)no1 (centres undefined) | -8.83

Compound | cytotoxicity at 10 µM [%]
c1cnnc(N2CCCC2CNCc2nc(C3CC3)no2)c1 (centres undefined) | -22.6
O=C(Nc1ccccc1F)N(CCO)Cc1ccsc1 | 2.05
O=C(CN1CCC(c2cccc(F)c2)C1)NCC(F)(F)F (centres undefined) | -10.4
Cc1cccc(OCCC(=O)N2CCCN(C(N)=O)CC2)c1C | -6.8
CC(C)OCCCNC(=O)CN1CCC(N2CCN(C)C2=O)CC1 | -6.82
CC(Cn1ccnc1)NC(=O)NCCc1ccc2c(c1)OCCO2 (centres undefined) | -1.35
O=C(Cc1ccc2c(c1)OCCO2)NCCc1nnc2n1CCC2 | -9.78
c1cnc(-c2nc(CN3CCCC(Cn4cncn4)C3)cs2)nc1 (centres undefined) | -7.91
Cc1cc(CN(C)C(=O)NCC(C)N2CCc3ccccc32)no1 (centres undefined) | -5.43
O=S(=O)(C1CC1)N1C[C@H](Oc2ccccn2)[C@H]2OCCC[C@H]21 | -3.7
c1c2c(nn1CC1CC1)C(CNC1CCOCC1)OCC2 (centres undefined) | 7.43
Cc1noc(C)c1CN1C[C@H](OCC(=O)N(C)C)[C@H]2COC[C@H]21 | 7.61
Cc1cnc(N2C[C@@H]3CN(Cc4ccco4)CCC[C@]3(C(=O)O)C2)nc1 | 7.25
Cn1cc(N2CC3(CCN(CC4CC4)C3)CC2=O)cn1 (centres undefined) | 1.84
Cc1cc(N(C)C)nc(C2CCCN2)n1 (centres undefined) | -11.1
O=C1[C@H]2CN(S(=O)(=O)C3CC3)C[C@H]2CN1Cc1cccnc1 | -0.0545
c1cnc(N2C[C@@H]3COC[C@]3(COCC3CCCC3)C2)nc1 | -8.85
Cc1oncc1C(=O)N1C[C@H](OCc2ccccn2)[C@H]2OCCC[C@H]21 | -0.385
Cc1nc(CN2CCOCC3(CCCN(c4cnccn4)C3)C2)cs1 (centres undefined) | -1.81
Cc1cccc(N2CCC3(CCN(Cc4ccccn4)CC3)CC2)n1 | 4.17
Cc1ncsc1CN1C[C@@H]2CC[C@H]1CN(Cc1ccccc1)C2 | -14.1
